Measured values: ChEMBL document CHEMBL1144816, “Potential anticancer activity of naturally occurring and semisynthetic derivatives of aculeatins A and B from Amomum aculeatum” (2008)
Active and inactive are the calls of the source. The rule behind the calls is not given here.

Experiments:
[1] = test system: Lu1; experiment: Cytotoxicity against human Lu1 cells; format: functional; details: read-out: ED50 (the source's name)
[2] = test system: LNCaP; experiment: Cytotoxicity against human LNCaP cells; format: functional; details: read-out: ED50 (the source's name)
[3] = test system: MCF7; experiment: Cytotoxicity against human MCF7 cells; format: functional; details: read-out: ED50 (the source's name)
[4] = test system: P388; experiment: Antitumor activity against mouse P388 lymphocytic leukemia model at 15 mg/kg, ip relative to control; format: functional; details: route intraperitoneal
Method in brief: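 Murine P388 lymphocytic leukemia in vivo. Compound given by intraperitoneal injection at 15 mg/kg/injection. Activity expressed as T/C (%) relative to control.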

[5] = Antitumor activity against human A2780S cells xenografted in mouse at 3 mg/kg relative to control; format: functional, A2780
Method in brief: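 Mice bearing human A2780S ovarian carcinoma xenografts; dosed at 3 mg/kg/injection; activity read out as log cell kill versus control; run per a previously published protocol.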

[6] = test system: MCF7; experiment: Inhibition of human MCF7 cells propagated in hollow fibers via intraperitoneal site of immunodeficient mouse at 6.25 to 50 mg/kg after 3 to 6 days; format: functional; details: dose mg/kg 6.25-50
Method in brief: (§1)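 Lu1, LNCaP or MCF-7 cells in hollow fibers implanted subcutaneously or intraperitoneally in immunodeficient mice. Dosing was once daily by intraperitoneal injection at 6.25, 12.5, 25 or 50 mg/kg on days 3–6 after implantation. Growth inhibition was measured against vehicle-treated animals.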

[7] = test system: Lu1; experiment: Inhibition of human Lu1 cells propagated in hollow fibers via intraperitoneal site of immunodeficient mouse at 6.25 to 50 mg/kg after 3 to 6 days; format: functional, organism-based; method in brief: as §1
[8] = test system: LNCaP; experiment: Inhibition of human LNCaP cells propagated in hollow fibers via intraperitoneal site of immunodeficient mouse at 6.25 to 50 mg/kg after 3 to 6 days; format: functional, organism-based; method in brief: as §1
[9] = test system: MCF7; experiment: Inhibition of human MCF7 cells propagated in hollow fibers via subcutaneous site of immunodeficient mouse at 6.25 to 50 mg/kg after 3 to 6 days; format: functional, organism-based; method in brief: as §1
[10] = test system: Lu1; experiment: Inhibition of human Lu1 cells propagated in hollow fibers via subcutaneous site of immunodeficient mouse at 6.25 to 50 mg/kg after 3 to 6 days; format: functional, organism-based; method in brief: as §1
[11] = test system: LNCaP; experiment: Inhibition of human LNCaP cells propagated in hollow fibers via subcutaneous site of immunodeficient mouse at 6.25 to 50 mg/kg after 3 to 6 days; format: functional, organism-based; method in brief: as §1

SMILES	EC50 ([1]; Homo sapiens, Lu1) [µM]	EC50 ([2]; Homo sapiens, LNCaP) [µM]	EC50 ([3]; Homo sapiens, MCF7) [µM]	other results
CCCCCCCCCCCCC[C@@H]1C[C@@H](OC(=O)c2ccc(Br)cc2)C[C@]2(CCC3(C=CC(=O)C=C3)O2)O1	1.3	0.8	0.7	–
CCCCCCCCCCCCC[C@@H]1C[C@@H](OC(=O)c2cc(F)c(Cl)nc2Cl)C[C@]2(CCC3(C=CC(=O)C=C3)O2)O1	22.2	17.9	14.6	–
CCCCCCCCCCCCC[C@@H]1C[C@@H](OC(=O)COCC(=O)O)C[C@]2(CCC3(C=CC(=O)C=C3)O2)O1	3.4	1.9	1.3	–
CCCCCCCCCCCCC[C@@H]1C[C@@H](O)C[C@@]2(CC[C@]3(C=CC(=O)C[C@@H]3O)O2)O1 (relative stereo) [ACULEATOL E]	1.8	4.4	3.9	–
CCCCCCCCCCCCC[C@@H]1C[C@@H](OC(=O)c2c(Cl)c(Cl)c(Cl)c(Cl)c2C(=O)O)C[C@]2(CCC3(C=CC(=O)C=C3)O2)O1	12.8	5.8	4.8	–
CCCCCCCCCCCCC[C@@H]1C[C@@H](OC(C)=O)C[C@]2(CCC3(C=CC(=O)C=C3)O2)O1	2.6	1.1	1.5	–
CCCCCCCCCCCCC[C@@H]1C[C@@H](O)C[C@]2(CCC3(C=CC(=O)C=C3)O2)O1 [ACULEATIN A]	1	0.5	0.2	T/C [4]: 122%; LCK [5]: 0.4; Inhibition [6]: 10%; Activity [7]: inactive; Activity [8]: inactive; Activity [9]: inactive; Activity [10]: inactive; Activity [11]: inactive
CCCCCCCCCCC[C@@H]1C[C@@H](O)C[C@]2(CCC3(C=CC(=O)C=C3)O2)O1 (relative stereo) [ACULEATIN F]	1	0.7	0.5	–
CCCCCCCCCCCCCCC[C@@H](O)CC1(OC)CCC2(C=CC(=O)C=C2)O1 (stereo in doubt; 6)	–	–	–	EC50 [1]: 0.9 µM; EC50 [2]: 0.7 µM; EC50 [3]: 0.9 µM
CCCCCCCCCCCCC[C@@H]1C[C@@H](OC(C)=O)C[C@@]2(CCC3(C=CC(=O)C=C3)O2)O1	5.7	2.2	3.5	–
CCCCCCCCCCCCC[C@@H]1CC(=O)C[C@]2(CCC3(C=CC(=O)C=C3)O2)O1	30.5	22.1	7.5	–
CCCCCCCCCCCCC[C@@H]1C[C@@H](O)C[C@@]2(CCC3(C=CC(=O)C=C3)O2)O1 [ACULEATINS B]	3.1	1.2	1.9	–
CCCCCCCCCCCCC[C@@H]1C[C@@H](OC(=O)c2c(Br)c(Br)c(Br)c(Br)c2C(=O)O)C[C@]2(CCC3(C=CC(=O)C=C3)O2)O1	10.3	5.1	4.7	–
CCCCCCCCCCCCCCC[C@@H](O)CC1(OC)CCC2(C=CC(=O)C=C2)O1 (stereo in doubt; 7)	0.5	0.9	0.7	–
CCCCCCCCCCCCC[C@@H]1C[C@@H](OC(=O)[C@@]23CC[C@@](C)(C(=O)O2)C3(C)C)C[C@]2(CCC3(C=CC(=O)C=C3)O2)O1	4	3	3.2	–
CCCCCCCCCCC[C@@H]1C[C@H](O)C[C@@]2(CCC3(C=CC(=O)C=C3)O2)O1 (relative stereo) [ACULEATIN E]	1.8	1.8	0.5	–
